Measured values of several laboratories.
Protocols differ between the studies behind these lines.

| Structure (SMILES) | target or system | assay | test system | conditions | quantity | result |
| --- | --- | --- | --- | --- | --- | --- |
| CC1=NN(c2ccc(C)c(C)c2)C(=O)/C1=N\Nc1cccc(-c2cccc(C(=O)O)c2)c1O | Severe acute respiratory syndrome coronavirus 2 | viral replication, inhibitor | Caco-2 | replicon | IC50 | 3.1 µM |
| COc1ccc(C=NNC(=S)N[N+](=O)[O-])cc1OC | Leishmania tropica | parasite growth | J774.A1 | 72 h, intracellular, amastigote | IC50 | 775 µM |
| CC(=O)O[C@H]1C(=O)[C@@]2(C)[C@H]([C@H](OC(=O)c3ccccc3)[C@]3(O)C[C@H](OC(=O)[C@H](O)[C@@H](NC(=O)c4ccccc4)c4ccccc4)C(C)=C1C3(C)C)[C@]1(OC(C)=O)CO[C@@H]1C[C@@H]2O | L02 | cell growth or viability, CCK-8 | – | 12.5 µM, 72 h | inhibition | > 90% |
| O=[N+]([O-])NC(=S)NN=Cc1ccc(Br)cc1 | Leishmania tropica | parasite growth, MTT | – | 72 h, promastigote | IC50 | 1240 µM |
| COc1cnc(OC)n2nc(NS(=O)(=O)c3c(OCC(F)F)cccc3C(F)(F)F)nc12 | L02 | cell growth or viability, CCK-8 | – | 100 µM, 72 h | inhibition | 1.54% |
| COc1ncncc1-c1cn([C@@H]2O[C@](F)(CO[P@@](=O)(N[C@@H](C)C(=O)OC(C)C)Oc3ccccc3)[C@@H](O)[C@H]2O)cn1 | Severe acute respiratory syndrome coronavirus 2 | viral replication, inhibitor | A549-ACE2 | 24 h | IC50 | > 100 µM |
| N.N.[Cl][Pt][Cl] | NALM-6 | cell growth or viability, ATP luminescence | – | 72 h | IC50 | 1.05 µM |
| CC(=O)OCC(=O)[C@@]12OC3(CCCC3)O[C@@H]1C[C@H]1[C@@H]3CCC4=CC(=O)C=C[C@]4(C)[C@@]3(F)[C@@H](O)C[C@@]12C | Severe acute respiratory syndrome coronavirus 2 | viral replication, inhibitor | Caco-2 | replicon | IC50 | 3.37 µM |
| Nc1ncc(-c2cn([C@@H]3O[C@](F)(CO)[C@@H](O)[C@H]3O)cn2)cn1 | Severe acute respiratory syndrome coronavirus 2 | viral replication, inhibitor | A549-ACE2 | 24 h | IC50 | > 100 µM |
| Cc1c(O)cccc1C(=O)N[C@@H](CSc1ccccc1)[C@H](O)CN1C[C@H]2CCCC[C@H]2C[C@H]1C(=O)NC(C)(C)C | Severe acute respiratory syndrome coronavirus 2 | viral replication, inhibitor | Calu-3 | replicon | IC50 | 4.05 µM |
| COc1ncncc1-c1cn([C@@H]2O[C@](F)(CO[P@@](=O)(N[C@@H](C)C(=O)OC(C)C)Oc3ccccc3)[C@@H](OC(=O)C(C)C)[C@H]2OC(=O)C(C)C)cn1 | Severe acute respiratory syndrome coronavirus 2 | viral replication, inhibitor | A549-ACE2 | 24 h | IC50 | 25.5 µM |
| CCOc1nc2cccc(C(=O)O)c2n1Cc1ccc(-c2ccccc2-c2nnn[nH]2)cc1 | Severe acute respiratory syndrome coronavirus 2 | viral replication, inhibitor | Calu-3 | replicon | IC50 | 1.05 µM |
| COc1ncc(-c2cn([C@@H]3O[C@](F)(CO[P@@](=O)(N[C@@H](C)C(=O)OC(C)C)Oc4ccccc4)[C@@H](O)[C@H]3O)cn2)cn1 | Severe acute respiratory syndrome coronavirus 2 | viral replication, inhibitor | A549-ACE2 | 24 h | IC50 | > 100 µM |
| Cc1ccc(C=NNC(=S)N[N+](=O)[O-])cc1 | Leishmania tropica | parasite growth | J774.A1 | 72 h, intracellular, amastigote | IC50 | 331 µM |
